Measurements published in PMC9366314 (Acta Pharmaceutica Sinica. B, 2022).

Experiments:
Type in all cases: cell-based
[1] = system: 92.1 cells (GNAQ Q209L mutation); assay: Cell proliferation inhibition assay; conditions: 72 h, read-out: Antiproliferation (IC50, μmol/L) 92.1
Summary of the method: (§1)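 Uveal melanoma cells were grown in RPMI-1640 with 10% FBS at 37 °C, 5% CO2. They were resuspended at 3 × 10^3 cells/mL, seeded and left overnight. Cells were exposed to a concentration series of test compound for 72 h. CCK-8 was added for 2–4 h and absorbance read at 450 nm. IC50 values were fitted from the curves and reported as mean ± SEM, n = 3.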

[2] = system: Gαq/11; assay: IP1 accumulation assay; conditions: CHO-M1 cells, mean ± SEM (n = 3)
[3] = system: MP41 cells (GNA11 Q209L mutation); assay: Cell proliferation inhibition assay; conditions: MP41, 72 h, read-out: Antiproliferation (IC50, μmol/L) MP41
Summary of the method: as §1

| SMILES | IC50 [1] [µmol/L] | IP1 inhibition at 10 μmol/L [2] [%] | IC50 [3] [µmol/L] |
| --- | --- | --- | --- |
| CC[C@H](C)[C@H](N)C(=O)N1CCn2cc(-c3ccccn3)nc2[C@@H]1CC1CCCCC1 [GQ220] | > 40 | 20.8 ± 1.1 | > 40 |
| CC[C@H](C)[C@H](N)C(=O)N1CCn2cc(-c3cccnc3)nc2[C@@H]1CC1CCCCC1 [GQ221] | > 40 | 20.0 ± 0.6 | > 40 |
| CC[C@H](C)[C@H](N)C(=O)N1CCn2cc(-c3ccncc3)nc2[C@@H]1CC1CCCCC1 [GQ222] | > 40 | 27.0 ± 5.2 | > 40 |
| CC[C@H](C)[C@H](N)C(=O)N1CCn2cc(-c3ccco3)nc2[C@@H]1CC1CCCCC1 [GQ223] | > 40 | 16.6 ± 1.2 | > 40 |
| CC[C@H](C)[C@H](N)C(=O)N1CCn2cc(-c3ccoc3)nc2[C@@H]1CC1CCCCC1 [GQ224] | > 40 | 31.5 ± 6.0 | > 40 |
| CC[C@H](C)[C@H](N)C(=O)N1CCn2cc(-c3cccs3)nc2[C@@H]1CC1CCCCC1 [GQ225] | 18.8 ± 1.7 | 28.7 ± 1.6 | 25.3 ± 0.9 |
| CC[C@H](C)[C@H](N)C(=O)N1CCn2cc(-c3nccs3)nc2[C@@H]1CC1CCCCC1 [GQ226] | > 40 | 29.5 ± 3.0 | > 40 |
| CC[C@H](C)[C@H](N)C(=O)N1CCn2cc(C3CCCCC3)nc2[C@@H]1CC1CCCCC1 [GQ227] | 21.6 ± 0.6 | 18.4 ± 0.9 | 21.2 ± 0.5 |
| CC[C@H](C)[C@H](N)C(=O)N1CCn2cc(C3=CCCCC3)nc2[C@@H]1CC1CCCCC1 [GQ228] | 19 ± 0.6 | 24.8 ± 1.5 | 11 ± 0.1 |
| CC[C@H](C)[C@H](N)C(=O)N1CCn2cc(C3CCCC3)nc2[C@@H]1CC1CCCCC1 [GQ229] | > 40 | 15.8 ± 1.8 | > 40 |
| CC[C@H](C)[C@H](N)C(=O)N1CCn2cc(C3CCNCC3)nc2[C@@H]1CC1CCCCC1 [GQ230] | > 40 | 13.7 ± 0.6 | > 40 |
| CC[C@H](C)[C@H](N)C(=O)N1CCn2cc(C3CCOCC3)nc2[C@@H]1CC1CCCCC1 [GQ231] | > 40 | 20.6 ± 2.1 | > 40 |
| CC[C@H](C)[C@H](N)C(=O)N1CCn2cc(C3CCC(C)(C)CC3)nc2[C@@H]1CC1CCCCC1 [GQ232] | 16.1 ± 1 | 10.9 ± 0.7 | 19.8 ± 0.1 |
| CC[C@H](C)[C@H](N)C(=O)N1CCn2cc(C3CCC(F)(F)CC3)nc2[C@@H]1CC1CCCCC1 [GQ233] | > 40 | 22.2 ± 1.9 | > 40 |
| CC[C@H](C)[C@H](N)C(=O)N1CCn2cc(C(C)C)nc2[C@@H]1CC1CCCCC1 [GQ234] | > 40 | 10.8 ± 1.4 | > 40 |
| CCc1cn2c(n1)[C@H](CC1CCCCC1)N(C(=O)[C@@H](N)[C@@H](C)CC)CC2 [GQ235] | > 40 | 22.3 ± 1.3 | > 40 |
| CC[C@H](C)[C@H](N)CN1CCn2cc(-c3ccccc3)nc2[C@@H]1CC1CCCCC1 [GQ236] | 9.3 ± 0.5 | 48.4 ± 2.4 | 10.1 ± 0.2 |
| CC(C)C[C@H](N)CN1CCn2cc(-c3ccccc3)nc2[C@@H]1CC1CCCCC1 [GQ237] | 5.8 ± 0.1 | 43.0 ± 3.3 | 4 ± 1.3 |
| CC(C)[C@H](N)CN1CCn2cc(-c3ccccc3)nc2[C@@H]1CC1CCCCC1 [GQ238] | 7.3 ± 0.7 | 34.4 ± 1.7 | 6.2 ± 0.7 |
| C[C@H](N)CN1CCn2cc(-c3ccccc3)nc2[C@@H]1CC1CCCCC1 [GQ239] | 11.6 ± 0.6 | 50.2 ± 5.2 | 6 ± 0.6 |
| NCCN1CCn2cc(-c3ccccc3)nc2[C@@H]1CC1CCCCC1 [GQ240] | 9.6 ± 0.6 | 22.5 ± 4.2 | 7.4 ± 0.3 |
| CC[C@H](N)CN1CCn2cc(-c3ccccc3)nc2[C@@H]1CC1CCCCC1 [GQ241] | 6.6 ± 0.2 | 31.3 ± 9.0 | 5.9 ± 0.5 |
| CCC[C@H](N)CN1CCn2cc(-c3ccccc3)nc2[C@@H]1CC1CCCCC1 [GQ242] | 4.7 ± 0.4 | 41.0 ± 6.0 | 5 ± 0.1 |

| SMILES | IC50 [1] [µmol/L] | IP1 inhibition at 10 μmol/L [2] [%] | IC50 [3] [µmol/L] |
| --- | --- | --- | --- |
| CC(C)(C)[C@H](N)CN1CCn2cc(-c3ccccc3)nc2[C@@H]1CC1CCCCC1 [GQ243] | 9.6 ± 0.7 | 41.6 ± 5.8 | 5.7 ± 0.7 |
| N[C@@H](CC1CCCCC1)CN1CCn2cc(-c3ccccc3)nc2[C@@H]1CC1CCCCC1 [GQ244] | 9 ± 1.3 | 45.8 ± 10.5 | 5.6 ± 0.3 |
| N[C@H](CN1CCn2cc(-c3ccccc3)nc2[C@@H]1CC1CCCCC1)C1CCCCC1 [GQ245] | 5.7 ± 0.1 | 46.8 ± 8.6 | 5 ± 0.3 |
| N[C@H](CS)CN1CCn2cc(-c3ccccc3)nc2[C@@H]1CC1CCCCC1 [GQ246] | 15.8 ± 1 | 40.4 ± 7.0 | 14.9 ± 0.8 |
| CSCC[C@H](N)CN1CCn2cc(-c3ccccc3)nc2[C@@H]1CC1CCCCC1 [GQ247] | 6 ± 0.3 | 44.5 ± 3.4 | 5.6 ± 0.2 |
| N[C@H](CO)CN1CCn2cc(-c3ccccc3)nc2[C@@H]1CC1CCCCC1 [GQ248] | 10.9 ± 0.5 | 49.7 ± 9.5 | 7.9 ± 0.7 |
| C[C@H](O)[C@H](N)CN1CCn2cc(-c3ccccc3)nc2[C@@H]1CC1CCCCC1 [GQ249] | 11.4 ± 0.3 | 44.1 ± 3.0 | 5.8 ± 0.6 |
| N[C@@H](CCO)CN1CCn2cc(-c3ccccc3)nc2[C@@H]1CC1CCCCC1 [GQ250] | 10.4 ± 0.2 | 41.8 ± 2.7 | 6.9 ± 1 |
| N[C@@H](CCCO)CN1CCn2cc(-c3ccccc3)nc2[C@@H]1CC1CCCCC1 [GQ251] | 12.6 ± 0.7 | 51.2 ± 4.9 | 7.4 ± 0.8 |
| NCC[C@H](N)CN1CCn2cc(-c3ccccc3)nc2[C@@H]1CC1CCCCC1 [GQ252] | 3.5 ± 0.3 | 35.9 ± 7.3 | 5.2 ± 0.7 |
| NCCC[C@H](N)CN1CCn2cc(-c3ccccc3)nc2[C@@H]1CC1CCCCC1 [GQ253] | 9.7 ± 0.4 | 32.4 ± 1.0 | 9.2 ± 0.6 |
| NCCCC[C@H](N)CN1CCn2cc(-c3ccccc3)nc2[C@@H]1CC1CCCCC1 [GQ254] | 11.2 ± 0.7 | 44.2 ± 0.3 | 8 ± 0.6 |
| N=C(N)NCCC[C@H](N)CN1CCn2cc(-c3ccccc3)nc2[C@@H]1CC1CCCCC1 [GQ255] | > 40 | 27.7 ± 6.7 | > 40 |
| N[C@@H](Cc1ccc(O)cc1)CN1CCn2cc(-c3ccccc3)nc2[C@@H]1CC1CCCCC1 [GQ256] | 8.7 ± 0.7 | 47.6 ± 5.0 | 9 ± 1.2 |
| N[C@@H](Cc1c[nH]c2ccccc12)CN1CCn2cc(-c3ccccc3)nc2[C@@H]1CC1CCCCC1 [GQ257] | 9.6 ± 0.5 | 33.2 ± 1.3 | 6 ± 0.3 |
| N[C@@H](Cc1ccccc1)CN1CCn2cc(-c3ccccc3)nc2[C@@H]1CC1CCCCC1 [GQ258] | 11.6 ± 1.4 | 48.3 ± 6.5 | 7.9 ± 1.5 |
| N[C@@H](Cc1c[nH]cn1)CN1CCn2cc(-c3ccccc3)nc2[C@@H]1CC1CCCCC1 [GQ259] | 10.7 ± 0.8 | 36.3 ± 0.9 | 5.8 ± 0.6 |
| c1ccc(-c2cn3c(n2)[C@H](CC2CCCCC2)N(C[C@@H]2CCCN2)CC3)cc1 [GQ260] | 11.6 ± 1.2 | 53.4 ± 7.0 | 6.7 ± 0.6 |
| c1ccc(-c2cn3c(n2)[C@H](CC2CCCCC2)N(C[C@@H]2CCCCN2)CC3)cc1 [GQ261] | 11 ± 0.5 | 27.0 ± 5.1 | 6.2 ± 0.8 |
| CC(C)[C@H]1c2nc(-c3ccccc3)cn2CCN1C[C@@H]1CCCN1C [GQ264] | > 40 | 5.9 ± 1.1 | > 40 |
| CC(C)[C@@H]1c2nc(-c3ccccc3)cn2CCN1C[C@@H]1CCCN1C [GQ265] | > 40 | 13.5 ± 0.5 | > 40 |
| CC(C)C[C@@H]1c2nc(-c3ccccc3)cn2CCN1C[C@@H]1CCCN1C [GQ266] | > 40 | 17.5 ± 1.1 | > 40 |
| CN1CCC[C@H]1CN1CCn2cc(-c3ccccc3)nc2[C@@H]1C1CCCCC1 [GQ267] | > 40 | 8.9 ± 0.8 | > 40 |
